From ChEMBL document CHEMBL3259538, “Identification of the stereochemical requirements in the 4-aryl-2-cycloalkylidenhydrazinylthiazole scaffold for the design of selective human monoamine oxidase B inhibitors” (Bioorg Med Chem, 2014)

Tests used:
[1] = target: T1, Amine oxidase [flavin-containing] A (Homo sapiens, UniProt P21397); assay: Inhibition of human recombinant MAO-A expressed in baculovirus-infected BTI-TN-5B1-4 cell microsomes assessed as decrease in H2O2 production using p-tyramine as substrate preincubated for 15 mins by Amplex Red reagent based fluorimetric method
T1 sequence (P21397 whole entry): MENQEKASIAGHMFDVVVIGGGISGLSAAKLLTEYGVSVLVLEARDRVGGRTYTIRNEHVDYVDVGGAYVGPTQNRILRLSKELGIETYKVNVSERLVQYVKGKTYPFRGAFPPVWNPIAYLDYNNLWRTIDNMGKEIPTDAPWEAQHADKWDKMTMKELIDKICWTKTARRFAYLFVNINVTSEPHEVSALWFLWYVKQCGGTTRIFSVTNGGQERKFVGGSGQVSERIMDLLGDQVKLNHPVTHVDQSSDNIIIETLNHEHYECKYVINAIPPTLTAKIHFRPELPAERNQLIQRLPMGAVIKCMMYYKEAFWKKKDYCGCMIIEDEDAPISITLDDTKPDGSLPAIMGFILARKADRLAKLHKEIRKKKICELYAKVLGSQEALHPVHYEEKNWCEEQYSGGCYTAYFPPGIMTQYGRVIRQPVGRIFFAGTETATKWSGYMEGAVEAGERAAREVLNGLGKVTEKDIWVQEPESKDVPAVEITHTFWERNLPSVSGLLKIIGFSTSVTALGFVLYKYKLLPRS

BTI-TN-5B1-4 = assay: Selectivity index, ratio of IC50 for human recombinant MAO-A expressed in baculovirus-infected BTI-TN-5B1-4 cell microsomes to IC50 for human recombinant MAO-B expressed in baculovirus-infected BTI-TN-5B1-4 cell microsomes
[2] = target: T2, Amine oxidase [flavin-containing] B (Homo sapiens, UniProt P27338); assay: biochemical; format: cell-based, BTI-TN-5B1-4
T2 sequence (P27338 whole entry): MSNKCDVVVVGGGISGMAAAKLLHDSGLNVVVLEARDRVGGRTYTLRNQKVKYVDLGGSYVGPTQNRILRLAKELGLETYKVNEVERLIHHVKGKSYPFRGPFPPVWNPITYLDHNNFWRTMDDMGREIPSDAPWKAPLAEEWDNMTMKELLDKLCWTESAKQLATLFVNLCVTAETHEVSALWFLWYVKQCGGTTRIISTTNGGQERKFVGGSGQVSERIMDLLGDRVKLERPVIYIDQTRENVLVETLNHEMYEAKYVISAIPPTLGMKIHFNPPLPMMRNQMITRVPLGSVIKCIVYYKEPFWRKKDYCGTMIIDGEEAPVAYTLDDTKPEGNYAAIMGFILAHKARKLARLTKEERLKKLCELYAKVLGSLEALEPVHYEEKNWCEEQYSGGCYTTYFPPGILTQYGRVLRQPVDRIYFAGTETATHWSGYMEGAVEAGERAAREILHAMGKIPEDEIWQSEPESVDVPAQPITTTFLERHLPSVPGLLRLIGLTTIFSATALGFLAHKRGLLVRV

[3] = target: T1, Amine oxidase [flavin-containing] A; assay: Inhibition of human recombinant MAO-A expressed in baculovirus-infected BTI-TN-5B1-4 cell microsomes assessed as decrease in H2O2 production using p-tyramine as substrate at 100 uM preincubated for 15 mins by Amplex Red reagent based fluorimetric method; details: bti-tn-5b1-4, 100 µM
In short: (§1)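 Microsomal enzyme in 0.05 M sodium phosphate, pH 7.4. The enzyme amount was adjusted so that controls oxidize 165 pmol p-tyramine/min. Drug and enzyme were preincubated for 15 min at 37 °C. Final 200 µM Amplex Red and 1 U/mL HRP were then added. Resorufin fluorescence (ex 545/em 590 nm) was read linearly over 15 min at 37 °C. Background without enzyme was subtracted, and drug interference was checked with Amplex Red alone.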

[4] = target: T2, Amine oxidase [flavin-containing] B; assay: Inhibition of human recombinant MAO-B expressed in baculovirus-infected BTI-TN-5B1-4 cell microsomes assessed as decrease in H2O2 production using p-tyramine as substrate at 1 mM preincubated for 15 mins by Amplex Red reagent based fluorimetric method; details: bti-tn-5b1-4, 1000 µM; in short: as §1

SMILES | IC50 [1] [nM] | IC50 [2] [nM] | inhibition (INH) [3] | inhibition (INH) [4] | Ratio IC50 (BTI-TN-5B1-4)
CC1CCC/C1=N\Nc1nc(-c2ccc([N+](=O)[O-])cc2)cs1 (mixture of isomers) | 19200 | 8.31 | – | – | 2310
CC1CC/C(=N\Nc2nc(-c3ccc([N+](=O)[O-])cc3)cs2)C1 (mixture of isomers) | – | 376 | Not Active | – | > 266
CC1CC/C(=N\Nc2nc(-c3ccc(C#N)cc3)cs2)C1 (mixture of isomers) | 11100 | 227 | – | – | 49
O=C(NCCN1CCOCC1)c1ccc(Cl)cc1 [MOCLOBEMIDE] | – | – | – | Not Active | –

Second part, led by results:

IC50 [1] [nM] | IC50 [2] [nM] | inhibition (INH) [3] | inhibition (INH) [4] | SMILES | Ratio IC50 (BTI-TN-5B1-4)
13100 | 5.06 | – | – | C[C@@H]1CC/C(=N\Nc2nc(-c3ccc(F)cc3F)cs2)C1 | 2580
13800 | 2.91 | – | – | C[C@@H]1CC/C(=N/Nc2nc(-c3ccc(F)cc3F)cs2)C1 | 4740
15500 | 5.32 | – | – | C[C@@H]1CCC(=NNc2nc(-c3ccc(F)cc3F)cs2)C1 | 2920
16900 | 9.34 | – | – | CC1CC/C(=N\Nc2nc(-c3ccc(F)cc3F)cs2)C1 (mixture of isomers) | 1810
– | – | Not Active | – | O=C1Nc2ccccc2C1=O [ISATIN] | –
